# From PubChem BioAssay AID1885 (Broad Institute, 2009)
# Where “and” joins values, the source holds several entries; their conditions need not be identical. Identical values can stand only once. The campaign covered roughly 300,000 compounds. About 4,400 (1.5%) were called active.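 Rule for the calls: active = mean inhibition across valid replicates above about 55% (limit read from the data); inconclusive = mean below that limit but half or more replicates reach it; inactive = mean below it, under half of replicates reach it.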 Shown is part of a subset that was picked to be rich in actives. Where a structure was tested more than once in an assay, its records may differ in their call.
# Experiment: inhibitors of intracellular T. cruzi growth, primary screen, luminescence, NIH3T3 host cells (AID 1885);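 note: signal also drops with host cell toxicity which is not excluded here; 0% = plate median of DMSO wells and 100% = zero luminescence signal; higher percent means less beta-gal luminescence so fewer parasites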
# Conditions: T. cruzi beta-gal in NIH3T3, luminescence, 90 h; stronger effect = higher value; concentration not given here
# Method in brief: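 Material: NIH/3T3 host cells with β-galactosidase reporter T. cruzi; Input: 5,000 host fibroblasts per well; Medium: DMEM, 2% fetal bovine serum; Compound: 50 nL DMSO compound solution per well; Schedule: 3 h host attachment, then at least 90 h co-culture; Detection: luminescent β-galactosidase signal after 60 min lysis.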
row,Compound,inhibition
1,Cc1nc(N=C(N)N)nc2c(C)cccc12,56.5% (active)
2,COc1ccc(-c2cc(C(=O)N/N=C/c3cccnc3)c3ccccc3n2)c(OC)c1,-3.19% (inactive)
3,CC(=O)c1sc(N/N=C\c2ccc(C)cc2)nc1C,-6.96% (inactive)
4,O=C(CSc1ccc(-c2ccc(-n3cccn3)cc2)nn1)Nc1ccc([N+](=O)[O-])cc1,-0.835% (inactive)
5,COc1ccc2oc(=O)cc(CN3CCOCC3)c2c1,-6.42% (inactive)
6,CSc1n[nH]c(=S)n1N,-10.3% (inactive)
7,Cc1ccccc1C(=O)NCC(c1ccco1)N1CCc2ccccc21 (stereo not drawn),12% (inactive)
8,Cc1nnc(SCC(=O)N/N=C/c2cn(-c3ccccc3)nc2-c2ccc(F)cc2)n1-c1ccccc1,-11.7% (inactive)
9,COC(=O)C1[C@H]2SC(C)(C)C(C(=O)OC)N2C(=O)N1Cc1nc2ccccc2s1 (stereo partly drawn),-4.35% (inactive)
10,O=C(CNS(=O)(=O)c1ccccc1)N1CCN(C(=O)c2ccco2)CC1,-1.99% (inactive)
11,O=C(Cc1c(F)cccc1Cl)Nc1ncc([N+](=O)[O-])s1,50.4% (inactive)
12,Cc1[nH]c2ccccc2c1CCN(Cc1cccs1)C(=S)NC(C)(C)C,26.1% (inactive)
13,O=C(COC(=O)c1ccccc1Br)Nc1nnc(-c2ccccc2)o1,1.76% (inactive)
14,O=C(CCN1CCN(C/C=C/c2ccccc2)CC1)Nc1ccccc1Cl,33.5% (inactive)
15,S=C(Nc1ccc(Br)cc1)NC1CCN(Cc2ccccc2)CC1,42% (inactive)
16,O=C(CNC(=O)c1cccnc1)N/N=C/c1cccnc1,-1.7% (inactive)
17,COc1ccccc1CCNC(=O)CN1C(=O)NC2(CCCC2)C1=O,-8.97% (inactive)
18,N#Cc1ccccc1NC(=O)COc1c(Br)cc(Br)c2cccnc12,-12.8% (inactive)
19,C=CCc1cc(C)ccc1OCCCn1ccnc1,36.6% (inactive)
20,Clc1c(OCCCn2ccnc2)ccc2ccccc12,61.3% (active)
21,CCC(=O)Nc1nc2ccccc2n1Cc1ccccc1C,45.5% (inactive)
22,CCOC(=O)N1CCC(N2Cc3cccc(C(=O)Nc4c(C)cccc4CC)c3C2=O)CC1,22% (inactive)
23,O=C(COc1ccccc1)Nc1ccc(F)cc1,-10.9% (inactive)
24,COc1cccc(NC(=S)N(CCc2c(C)[nH]c3ccccc23)Cc2ccco2)c1,18.1% (inactive)

row,Compound,inhibition
1,Cc1ccc(S(=O)(=O)N2CCCC2C(=O)OCc2nc3sc(C)c(C)c3c(=O)[nH]2)cc1 (stereo not drawn),-13% (inactive)
2,COCCn1cnc2c1c(=O)n(Cc1ccc(Br)cc1)c(=O)n2Cc1ccccc1,19.6% (inactive)
3,CN(C(=O)CN1C(=O)NC(C)(CCc2ccccc2)C1=O)c1ccccc1 (stereo not drawn),-3.39% (inactive)
4,COc1ccc(C2CC(c3ccc([N+](=O)[O-])cc3)=NN2C(C)=O)cc1 (stereo not drawn),4.42% (inactive)
5,COc1ccc(NC(=O)C(=O)NCC(c2ccco2)N2CCc3ccccc3C2)cc1 (stereo not drawn),9.29% (inactive)
6,O=C(NCC(c1cccs1)N1CCOCC1)c1cc(Cl)ccc1[N+](=O)[O-] (stereo not drawn),-4.39% (inactive)
7,FC(F)Oc1ccccc1NC(=S)Nc1cccc(Cl)c1Cl,0.408% (inactive)
8,CC1(C)CC(=O)c2c(n(S(=O)(=O)c3ccccc3)c3ccc(NS(=O)(=O)c4ccccc4)cc23)C1,63.5% (active)
9,Cc1ccc(-c2c[n+](CC(=O)Nc3ccccc3)c3n2CCC3)cc1,-0.923% (inactive)
10,C=CCOc1cccc(C2C(C(=O)c3ccc(C)o3)=C(O)C(=O)N2c2nnc(C)s2)c1 (stereo not drawn),5.31% (inactive)
11,O=C1c2ccccc2S(=O)(=O)c2cc(N3CCN(c4ccccn4)CC3)ccc21,-2.13% (inactive)
12,Cc1ccc(C(=O)C[n+]2cc(-c3ccccc3)n3c2CCCCC3)cc1,45.3% (inactive) and 65.4% (active)
13,COc1ccc(-n2nnnc2CNC(=O)c2ccc3ccccc3c2)cc1,-2.55% (inactive)
14,CC(=O)c1ccc(S(=O)(=O)NC2CC(=O)N(c3ccc4c(c3)OCCO4)C2)cc1 (stereo not drawn),0.0508% (inactive)
15,CCn1nc(C)c(NC(=O)/C=C/c2ccc(OC)c(COc3ccc(Br)cc3)c2)c1C,68.5% (active)
16,COc1ccccc1OCCNC(=O)c1cc([N+](=O)[O-])cc([N+](=O)[O-])c1,72.3% (active)
17,Cc1cc(-c2ccccc2)n2nc(C)c(-c3ccccc3)c2n1,32.1% (inactive)
18,O=C(CCC1CCCN(Cc2ccc(O)c(Cl)c2)C1)NCc1ccccc1F (stereo not drawn),65.4% (active)
19,CN1CCN(/N=C/c2ccc(-c3ccc([N+](=O)[O-])cc3)o2)CC1,59.9% (active)
20,Cc1csc(=O)n1CC(=O)OCC(=O)N(CC(C)C)c1c(N)n(Cc2ccccc2)c(=O)[nH]c1=O,-7.8% (inactive)
21,COc1cc(C(=O)NNC(=O)c2ccc(S(=O)(=O)N3CCCCC3)cc2)cc(OC)c1OC,-12.8% (inactive)
22,O=C(Cc1ccc(F)cc1)NC1CCCC1,-10.7% (inactive)
23,CC(=O)c1ccc(S(=O)(=O)N2CCN(C(=O)/C=C/c3ccc4ccccc4n3)CC2)cc1,20.6% (inactive)
24,CCOc1ccc2nc(N(CCN(C)C)C(=O)c3ccc4ccccc4c3)sc2c1,26.5% (inactive)

row,Compound,inhibition
1,COc1cc(NC(=O)CCNC(=O)Cn2ccc3ccccc3c2=O)cc(OC)c1OC,-1.49% (inactive)
2,COc1ccc(C(=O)Cc2cnn(-c3ccccc3)c2)c(O)c1,33.1% (inactive)
3,Cc1cc(C)c(S(=O)(=O)n2cc(C(C)C(N)C(=O)O)c3ccccc32)c(C)c1 (stereo not drawn),-6.09% (inactive)
4,COc1ccc(NS(=O)(=O)c2cc(NC(=O)C3CCCCC3)ccc2N2CCOCC2)cc1,8.84% (inactive)
5,CC(=O)c1ccc(S(=O)(=O)N2CCC3(CC2)OCCO3)cc1,4.17% (inactive)
6,COc1ccc(NS(=O)(=O)c2ccc(N3CCN(CCO)CC3)c([N+](=O)[O-])c2)cc1,-24.8% (inactive)
7,Cc1cc(C)c2nc3nc(C)cc(C)c3c(N)c2c1,58.9% (active)
8,O=C(CNC(=O)c1ccccc1Br)NCCSc1ccc(Br)cc1,-2.64% (inactive)
9,CCOc1cc(NC(=O)c2ccccc2C(=O)O)c(OCC)cc1NC(=O)c1ccccc1F,60.5% (active)
10,Cc1cc(NC(=O)CCC2COc3ccccc3O2)no1 (stereo not drawn),1.39% (inactive)
11,CCN(CC)CCN(C(=O)c1cc(Cl)sc1Cl)c1nc2cc3c(cc2s1)OCO3,33.9% (inactive)
12,CC(OC(=O)C1CC(=O)N(Cc2ccccc2)C1)C(=O)Nc1ccccc1[N+](=O)[O-] (stereo not drawn),-2.86% (inactive)
13,Cc1cc2nc3n(c2cc1C)CC1CC(C(=O)NCCC(C)C)N(C)C31 (stereo not drawn),-2.62% (inactive)
14,CCOc1ccc2nc(N(CCCN(C)C)C(=O)c3ccc(C(=O)c4ccccc4)cc3)sc2c1,34.6% (inactive)
15,Cc1ccccc1Nc1nc(N)nc(CSc2ccccc2)n1,4.95% (inactive)
16,Cc1ccc(C(=O)OC(C)CN2CCOCC2)cc1 (stereo not drawn),-11.2% (inactive)
17,CCCOc1ccc(NC(=O)C2OC3OC(C)(C)OC3C3OC(C)(C)OC23)cc1 (stereo not drawn),4.62% (inactive)
18,COCCCNC(NC(=O)c1ccc(OC)cc1)C(Cl)(Cl)Cl (stereo not drawn),-20.9% (inactive)
19,CCCCCOc1ccc(CSC2=NCCN2)cc1[N+](=O)[O-],59.6% (active)
20,COc1ccc(-c2oc(/N=C/N3CCCC3)c(C#N)c2-c2ccc(OC)cc2)cc1,57.6% (active)
21,CN1CCN(c2ccc(NC(=O)c3ccc4c(c3)[nH]c(=O)n4Cc3ccc(F)cc3)cc2)CC1,65.8% (active)
22,COc1ccc(-c2nc(CCNC(=O)c3ccc(Br)o3)cs2)cc1,9.33% (inactive)
23,CC(=O)Nc1cccc(C(=O)OCC(=O)Nc2nnc(-c3ccccc3)o2)c1,-2% (inactive)
24,CCCCn1c(N)c(N(CC(C)C)C(=O)CSc2ccc([N+](=O)[O-])cc2)c(=O)[nH]c1=O,6.23% (inactive)

row,Compound,inhibition
1,O=C(NCc1cccnc1)c1cc(S(=O)(=O)N2CCOCC2)c(Cl)cc1Cl,3.92% (inactive)
2,O=C(COC(=O)c1ccc([N+](=O)[O-])cc1Cl)NC(=O)c1ccccc1,-9.49% (inactive)
3,CCSc1nc2sc3c(c2c(=O)n1-c1ccc(C)cc1)CCN(C)C3,21.6% (inactive)
4,COc1cc2nc(Cl)nc(NCCO)c2cc1OC,-12.7% (inactive)
5,Cc1ccccc1NC(=O)NCC1CCN(Cc2cccc(Cl)c2)CC1,57.5% (active)
6,CCNS(=O)(=O)c1ccc(NC(=O)Nc2cccc(C(F)(F)F)c2)cc1,61.3% (active)
7,COc1ccc(NC(=O)CCS(=O)(=O)c2cc3c(cc2Cl)NC(=O)CO3)cc1OC,1.37% (inactive)
8,CCCOc1ccc(C(=O)C(CCC(CNCC)C(=O)c2ccc(OCCC)cc2)CNCC)cc1 (stereo not drawn),56% (active)
9,COc1ccc(C)cc1S(=O)(=O)Nc1cccc(Cl)c1Cl,8.72% (inactive)
10,CCOc1ccc(NC(=O)CN(C)C(=O)c2c(C)noc2C)cc1OCC,0.476% (inactive)
11,CC(=O)/C(=N\Nc1ccc(Cl)cc1Cl)Sc1cccc2cccnc12,67.6% (active)
12,Cn1ccc(=Nc2ccc(NC(=O)c3ccc(N=c4ccn(C)c5ccc([N+](=O)[O-])cc45)cc3)cc2)cc1,33.3% (inactive)
13,Brc1ccc(-c2csc(N/N=C/c3cccnc3)n2)cc1,69.8% (active)
14,CCOc1ccc(NC(=O)CCC(=O)NNC(=O)NC2CCCCC2)cc1,8.19% (inactive)
15,O=C(NCCNc1ccc([N+](=O)[O-])cc1)c1cccc2c(Br)cccc12,5.94% (inactive)
16,O=C(CSc1nc2[nH]ncc2c(=O)[nH]1)Nc1ccc(F)cc1,-0.401% (inactive)
17,C=C(C)COc1ccc(-c2n[nH]c(C)c2-c2ccccc2)c(O)c1,-19.2% (inactive)
18,Cc1cc(OCCCCOc2ccc(C#N)cc2)ccc1[N+](=O)[O-],19.5% (inactive)
19,O=c1[nH]c(CCl)nc2cc(-c3ccc(Cl)cc3)sc12,55.8% (active)
20,Cc1cc(C)c(NC(=O)C[N+](C)(C)CC(O)COc2cccc3ccccc23)c(C)c1 (stereo not drawn),39.6% (inactive)
21,COc1ccc(/C=C/C(=O)Nc2c(C)nn(C)c2C)cc1COc1ccc(Br)cc1,30.9% (inactive)
